# dFosB act-1 – enhances mouse delta FosB homodimer DNA binding; P13346; purified delta FosB, TAMRA-CDK5 oligo fluorescence polarization; percent of positive-control signal above neutral wells; activation, % at 25 µM; 340,000 compounds, 0.99% hits;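 active means mean activation above about 17%, with every replicate also reaching it, limit read from the data, passing the limit was not always enough; inconclusive means only one of the two conditions met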
# Target sequence (P13346 whole entry, looked up): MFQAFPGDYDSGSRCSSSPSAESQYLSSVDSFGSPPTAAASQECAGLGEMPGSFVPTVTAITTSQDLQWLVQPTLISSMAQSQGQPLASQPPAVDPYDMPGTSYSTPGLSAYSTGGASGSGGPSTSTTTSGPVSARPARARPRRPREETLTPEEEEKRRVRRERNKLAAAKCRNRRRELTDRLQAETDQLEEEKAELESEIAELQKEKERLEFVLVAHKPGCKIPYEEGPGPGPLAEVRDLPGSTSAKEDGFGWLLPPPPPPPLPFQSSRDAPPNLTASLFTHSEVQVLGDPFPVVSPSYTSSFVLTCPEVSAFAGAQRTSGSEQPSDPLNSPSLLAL
# rRNA inh HTS – selective bacterial rRNA inhibition in E. coli | E. coli WT GFP vs humanized-ribosome RFP mutants, fluorescence, 24 h; stronger effect = lower value; DMSO median 0, no signal -100 | GFP signal change (wild-type ribosome), % (test concentration not listed) | 350,000 compounds, 1.6% hits;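 active means significant combined selectivity score with lowered wild-type GFP, culture density cut under 30%, mutant RFP and density less affected; inactive means any of these conditions unmet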
# PvdQ inh – P. aeruginosa PvdQ acylase inhibition | inhibition, % at 10 µM | purified PvdQ acylase, fluorescence plate reader | 340,000 compounds, 0.063% hits; in the data active means inhibition above about 30%, passing the limit was not always enough; inconclusive means no clear call, values can overlap the other calls
# SR-BI DiI inh – mouse SR-BI HDL lipid transfer inhibition | Q61009 | ldlA[mSR-BI] CHO cells, DiI-HDL uptake fluorescence, 3 h | inhibition, % at 12.5 µM | 320,000 compounds, 0.96% hits | AID 488896;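 active means mean replicate inhibition of at least 70% and a set share of replicates each scoring 70 or more; inconclusive means meets just one of the two criteria; inactive means fails both criteria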
# Xi reactivation – reactivates the inactive X chromosome in mouse fibroblasts; 360,000 compounds, 0.055% hits; XiGFP mouse fibroblasts, % GFP-positive cells imaging, 3 d; cells co-treated with 5-aza-dC sensitizer; scaled so ellipticine positive control = 100%; AID 743238; activation, % at 7.58 µM;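 active means mean normalized replicate activation at least 10% and every replicate at or above 10%; inconclusive means only one of the two criteria met; inactive means mean below 10% and not all replicates reach 10%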
#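 Material: XiGFP fibroblasts, SV40-immortalized; Buffer or medium: DMEM containing 5-aza-dC; Compound dosing: single point; Times: 3 days compound exposure.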
# SR-BI DiI-HDL act – SR-BI HDL lipid transfer activation; activation, % at 12.5 µM; CHO ldlA[mSR-BI] cells, DiI-HDL uptake fluorescence, 3 h; 100 = double the neutral-control signal; 320,000 compounds, 0.096% hits;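 active means mean replicate activation of at least 60% and every replicate at or above 60%; inconclusive means mean or all-replicate condition met, but not both; inactive means mean below 60% and not all replicates reaching 60%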
#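 Material: SR-BI-overexpressing, LDLR-lacking CHO cells | Dosing: Single compound concentration, delivered by pin transfer | Probe or stimulus: Labelled HDL, 10 µg/mL | Signal: Bottom-read cell fluorescence after medium removal, ex 550/em 595 nm | Schedule: 3 h, 37 °C | Evaluation: HDL uptake via cellular fluorescence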
# dFosB act-2 – delta FosB (mouse) homodimer activation | 2,400 tested, under 10 active | purified delta FosB, TAMRA-CDK5 oligo fluorescence polarization; normalised: neutral wells 0, positive control 100 | activation, % at 24.9 µM | shares compounds with dFosB act-1;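 active means highest replicate activation at or above 34% and every replicate reaching that threshold; inconclusive means meets only one of the two criteria; inactive means meets neither criterion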;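 further: higher polarization means more probe DNA bound by delta FosB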
# Hits are given with their value; i = inactive; ? = inconclusive; nt = no result given. This is a sample that favours compounds with a hit; in the whole collection about 2.6% have one here.
SMILES,dFosB act-1,rRNA inh HTS,PvdQ inh,SR-BI DiI inh,Xi reactivation,SR-BI DiI-HDL act,dFosB act-2
Cc1c(C(=O)NNC(=O)c2ccccc2O)oc2ccc(Br)cc12,36.8,i,i,129.4,i,i,i
O=C(Nc1cccc([N+](=O)[O-])c1)c1cccc(C(=O)Nc2cccc([N+](=O)[O-])c2)c1,34,i,i,i,i,i,i
NC(=O)c1nc(-c2cccs2)nc2c1[nH]c(=O)n2-c1ccc(F)cc1,122.7,i,i,nt,i,nt,i
Cc1sc2nc(SCC(=O)Nc3ccc(S(N)(=O)=O)cc3)[nH]c(=O)c2c1C,101.3,i,i,i,i,i,i
Cc1ccc(OCCC(=O)N(CCC(C)C)c2c(N)n(Cc3ccccc3)c(=O)[nH]c2=O)cc1,24.2,nt,i,i,nt,i,i
CNC(=O)/C(C#N)=C/c1ccc(-c2ccc(Cl)cc2)o1,50.1,i,i,i,i,i,i
COc1cc(NC(=O)c2cc(S(=O)(=O)N3CCCCC3)c[nH]2)cc(OC)c1,100.2,i,i,i,i,i,i
CCn1c(SCC(=O)Nc2ncc(C(F)(F)F)cc2Cl)nnc1-c1cccc(C)c1,i,nt,i,i,i,i,nt
COc1c(C(=O)Nc2ccc(CN3CCOCC3)cc2)cc2ccccc2c1Br,i,i,i,i,i,i,nt
C/C(=N/Nc1ccc(C(=O)O)cc1)c1ccc2c(c1)Nc1ccccc1S2,i,i,i,i,i,i,nt
S=C(N/N=C/c1ccccc1Cl)Nc1cccc(Cl)c1Cl,36,i,i,i,i,i,i
CC(C)Cc1nc(C(N)=O)c2[nH]c(=O)n(-c3ccc(F)cc3)c2n1,i,i,i,i,i,i,nt
Cc1ccc(SCC(=O)OCC(=O)N(CC(C)C)c2c(N)n(Cc3ccccc3)c(=O)[nH]c2=O)cc1C,33.4,i,i,i,i,i,i
CC(=O)c1ccc(NC(=O)Cn2cnc(S(=O)(=O)N3CCOCC3)c2)cc1,i,i,i,i,i,i,nt
CCOC(=O)CSc1nnc(NC(=O)c2cccc([N+](=O)[O-])c2)s1,i,nt,i,i,i,i,nt
O=C(O)CC1CCC(=C(Cl)Cl)C1 (stereo not given),i,i,i,i,nt,i,nt
O=C(N/N=C/c1ccncc1)c1ccccc1,i,nt,i,i,nt,i,nt
Cc1ccc2nc(-c3ccc(NC(=O)COC(=O)c4ccc(Br)o4)cc3)sc2c1,35.3,nt,i,i,i,i,i
COC(=O)c1ccccc1NC(=O)c1nc(S(=O)(=O)Cc2ccccc2)ncc1Cl,i,i,i,i,i,i,nt
Nc1nc(N)c2c(ccc3nccc32)[nH]1,35.7,i,i,i,i,i,i
Nc1c(N(CCC2=CCCCC2)C(=O)COc2ccc(F)cc2Cl)c(=O)[nH]c(=O)n1Cc1ccccc1,29.1,i,i,i,i,i,i
COC(=O)CNc1nc(Cl)nc(Nc2ccc(Cl)cc2)n1,47.8,i,i,i,i,i,i
CN1CCN(C(=O)C[C@H]2CC[C@@H]3[C@H](COc4ccc(NC(=O)c5cscn5)cc4C(=O)N3C)O2)CC1,nt,i,nt,nt,i,nt,nt
COC(=O)c1c(NC(=O)c2cccc([N+](=O)[O-])c2)sc(C(N)=O)c1C,29,i,i,i,i,i,i
COc1ccc(/C(C)=N/NC(=O)c2nnn(-c3nonc3N)c2-c2cccs2)cc1,i,i,i,i,i,i,nt
O=C(COC(=O)c1cccnc1Nc1ccccc1F)NCc1ccc2c(c1)OCO2,55,nt,i,i,nt,i,i
O=C(NCCO)N1c2ccccc2Sc2ccccc21,i,i,i,i,i,i,nt
N#Cc1ccc(NC(=O)NN2CCCCCC2)cc1,i,i,i,i,i,i,nt
O=C(COc1ccc2ccccc2c1)NC1=NCCS1,53.5,nt,i,i,nt,i,i
COc1ccc(NC(=O)Cc2csc(NC(=O)Nc3ccccc3OC)n2)cc1,nt,i,nt,nt,i,nt,nt

# Compound activity (PubChem)
